Where a SMILES comes first, the peptide text is derived from it. The star is where a group is joined. Cbz = O=C(OCc1ccccc1)*
How the values were obtained:
[1] = test system: estrogen receptor (ERE-tk-luc reporter) in MCF-7 cells; test: ERE-tk-luc luciferase transactivation assay in MCF-7 cells; format: cell-based, human; conditions: MCF-7, 10 μM compound, 24 h, RLU normalized to no compound added
[2] = molecular target: GFP-GRER chimera (N-terminus of the glucocorticoid receptor fused to the human ERα ligand binding domain) (Homo sapiens, UniProt P03372); test: GFP-GRER nuclear translocation high-content imaging assay in 6020 cells; format: cell-based
[3] = test system: estradiol-mediated transactivation (ERE-tk-luc) in MCF-7 cells; test: Estradiol competition transactivation luciferase reporter assay in MCF-7 cells; format: cell-based, human
Method in brief: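 MCF-7 cells moved to phenol red–free DMEM with 10% charcoal-stripped FBS for 24 h, then plated at 100,000 cells/well (96-well). Next day each well was transfected with 200 ng ERE-tk-luc plasmid using Lipofectamine LTX. Cells then received 100 nM estradiol alone, test compound alone (100 nM), or estradiol plus 100 nM, 1 μM or 10 μM test compound. Bright-Glo luminescence was read, and RLU normalized to no-compound wells. Triplicates, three biological replicates.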

[4] = MCF-7, 100 nM estradiol + 10 μM compound

Sequence of GFP-GRER chimera (N-terminus of the glucocorticoid receptor fused to the human ERα ligand binding domain) (P03372 302-595, change not shown): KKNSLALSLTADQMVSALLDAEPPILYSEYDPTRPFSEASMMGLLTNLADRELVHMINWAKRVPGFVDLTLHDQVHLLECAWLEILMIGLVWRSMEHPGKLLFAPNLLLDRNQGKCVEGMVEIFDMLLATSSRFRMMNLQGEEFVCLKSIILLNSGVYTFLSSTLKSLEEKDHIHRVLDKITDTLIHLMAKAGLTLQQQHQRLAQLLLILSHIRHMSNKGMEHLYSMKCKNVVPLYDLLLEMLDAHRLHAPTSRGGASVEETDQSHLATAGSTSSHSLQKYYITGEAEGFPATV
Sequence of GFP-GRER chimera (N-terminus of the glucocorticoid receptor fused to the human ERα ligand binding domain) (P06536 1-565, change not shown, further chain): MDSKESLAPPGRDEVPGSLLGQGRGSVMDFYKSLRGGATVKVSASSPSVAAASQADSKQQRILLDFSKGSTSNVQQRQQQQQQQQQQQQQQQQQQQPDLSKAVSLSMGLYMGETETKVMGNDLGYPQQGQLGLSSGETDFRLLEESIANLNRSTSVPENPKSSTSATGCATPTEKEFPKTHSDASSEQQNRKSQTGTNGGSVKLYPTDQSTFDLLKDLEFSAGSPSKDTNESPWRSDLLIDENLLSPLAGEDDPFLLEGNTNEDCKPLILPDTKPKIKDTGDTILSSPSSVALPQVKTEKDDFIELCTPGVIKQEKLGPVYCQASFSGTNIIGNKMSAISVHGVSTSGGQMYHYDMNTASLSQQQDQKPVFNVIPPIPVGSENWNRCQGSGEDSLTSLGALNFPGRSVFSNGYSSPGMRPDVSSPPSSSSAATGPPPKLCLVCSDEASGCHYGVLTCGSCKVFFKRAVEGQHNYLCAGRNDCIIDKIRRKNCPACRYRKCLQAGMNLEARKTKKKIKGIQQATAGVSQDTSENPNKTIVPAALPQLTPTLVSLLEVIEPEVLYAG

Molecule | fold transactivation induction (transactivation potential) [1] | further results
C[C@]12CC[C@@H]3c4ccc(O)cc4C[C@@H](CCCCCCCCC[S+]([O-])CCCC(F)(F)C(F)(F)F)[C@H]3[C@@H]1CC[C@@H]2O (stereo partly drawn) [ICI 182,780] | 0.24 | 
CC(C)C[C@@H](C=O)NC(=O)[C@H](CC(C)C)NC(=O)[C@H](CC(C)C)NC(=O)OCc1ccccc1 [MG132] (Cbz-Leu-Leu-Leu-aldehyde) | 0.61 | EC50 [2]: 192 nM
CC#C[C@]1(O)CC[C@H]2[C@@H]3CCC4=CC(=O)CCC4=C3[C@@H](c3ccc(N(C)C)cc3)C[C@@]21C [RU486] | 0.4 | 
CC(C)C[C@H](NC(=O)[C@H](Cc1ccccc1)NC(=O)c1cnccn1)B(O)O [bortezomib] | 0.78 | decrease in estradiol-mediated transactivation ([3]; MCF-7, 100 nM estradiol + 100 nM compound): 60%; decrease in estradiol-mediated transactivation ([3]; MCF-7, 100 nM estradiol + 1 μM compound): 54%; decrease in estradiol-mediated transactivation [3, 4]: 29%; EC50 [2]: 37 nM
O=C(c1ccc(OCCN2CCCCC2)cc1)c1c(-c2ccc(O)cc2)sc2cc(O)ccc12 [raloxifene] | 0.89 | 
CC/C(=C(\c1ccccc1)c1ccc(OCCN(C)C)cc1)c1ccccc1 [tamoxifen] |  | decrease in estradiol-mediated transactivation [3, 4]: 51%
tetrocarcin A [NSC 333856] | 1.34 | 

Reference: PMC6357779 (Journal of biomolecular screening, 2013)
